Test results: publication PMC3313473 (Free radical biology & medicine, 2011)

Experiments:
[1] = test system: primary human skeletal muscle cells (proliferating, differentiating, differentiated); experiment: MTS cell viability assay; type: cell-based; conditions: 48 h
[2] = test system: primary human skeletal myotubes; experiment: Intracellular ROS generation, DCF-DA staining; type: cell-based; conditions: simvastatin treated myotubes
Bcl-2 = experiment: Western immunoblot of Bcl-2; type: cell-based, human; conditions: 5 µM, 48 h
isolated myofibers = conditions: 50 µM simvastatin; ref Sirvent et al. 29; cited from earlier work
mitochondrial PTP = conditions: ref Velho et al. 37; cited from earlier work
[3] = test system: primary human skeletal myotubes; experiment: Morphological imaging and cell counting of myotubes; type: cell-based; conditions: 5 µM
primary human myotubes = experiment: Mitochondrial superoxide production, MitoSOX Red flow cytometry; type: cell-based; conditions: 5 µM, 48 h
[4] = test system: primary human skeletal myotubes; experiment: TUNEL assessment of apoptotic myonuclei; type: cell-based; conditions: 5 µM, 48 h
Summary of the method: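 Coverslip-grown myotubes exposed 48 h to test compound or 0.1% DMSO vehicle; fixed in 4% paraformaldehyde/PBS (pH 7.4) 20 min RT, permeabilized with 0.1% Triton X-100 in 0.1% sodium citrate 10 min at 4°C. TdT/fluorescein-dUTP labelling 60 min at 37°C, humidified, dark; DAPI counterstain. DNase I positive and label-only negative controls. Positive myonuclei counted over multiple sections as % of DAPI nuclei.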

Bax = experiment: Western immunoblot of Bax; type: cell-based, human; conditions: 5 µM, 48 h
[5] = test system: citrate synthase activity in primary human myotubes; experiment: Citrate synthase activity in myotubes; type: cell-based; conditions: simvastatin-treated myotubes

| Structure (SMILES) | Effect of mevalonate on simvastatin-induced decrease in cell viability ([1]; differentiating cells, 1 µM simvastatin + 50 µM mevalonate) | Effect of mevalonate on simvastatin-induced decrease in cell viability ([1]; proliferating cells, 5 µM simvastatin + 50 µM mevalonate) | IC50 ([1]; Homo sapiens, read-out: IC50 for viability, proliferating cells, 48 h, MTS) [µM] | DCF-DA staining compared with control [2] | Bcl-2 protein levels greater than DMSO control (Bcl-2) [%] | Maximal ADP-stimulated respiration supported by complex I substrates (glutamate + malate) (isolated myofibers) | In vivo and in vitro calcium-dependent mitochondrial PTP opening (mitochondrial PTP) | Changes in the morphology of myotubes ([3]; 24 h) | Changes in the morphology of myotubes ([3]; 48 h) | Fewer myotubes compared with DMSO-treated controls ([3]; 48 h) [%] | Myotube cell number ([3]; 48 h) | Increase in O2•− generation compared to DMSO control (primary human myotubes) | MitoSOX Red mean fluorescence intensity (primary human myotubes; representative histogram) [counts] | TUNEL-positive nuclei compared with control [4] | Bax protein levels higher than control (Bax) [%] | Citrate synthase activity [5] [µmol/g/min] |
| --- | --- | --- | --- | --- | --- | --- | --- | --- | --- | --- | --- | --- | --- | --- | --- | --- |
| CC(O)(CCO)CC(=O)O (stereo not shown) [mevalonate] | prevented | prevented |  |  |  |  |  |  |  |  |  |  |  |  |  |  |
| CCC(C)(C)C(=O)O[C@H]1C[C@@H](C)C=C2C=C[C@H](C)[C@H](CC[C@@H]3C[C@@H](O)CC(=O)O3)[C@H]21 [simvastatin] |  |  | 5 | increased staining | 100 | significantly impaired | increased | not visible | less dense and atrophied | 22.3 | 0.87 × 10^6 cells/ml | approximately 44% | 46.1 | More TUNEL-positive nuclei | 53 | 9.89 ± 1.04 |
